ChEMBL document CHEMBL4613270, “Structure-Activity Relationship Study Enables the Discovery of a Novel Berberine Analogue as the RXRα Activator to Inhibit Colon Cancer” (J Med Chem, 2020)
Active and inactive are the calls of the source. No cut-off for these calls is given here.

Columns and labels:
KM12C = assay: Inhibition of cell proliferation of human KM12C cells incubated for 15 hrs by MTT assay; assay type: functional, cell-based
How it was run: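 Cells plated at 1×10⁴ per well, incubated overnight at 37 °C, then exposed to a concentration series for 15 h. MTT (5 mg/mL stock) added for 4 h at 37 °C. Formazan dissolved in DMSO and absorbance read at 570 nm. IC50 derived from the dose-response curve.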

[1] = target: T1, Retinoic acid receptor RXR-alpha (Homo sapiens) (UniProt P19793); assay: Induction of conformational changes in His-tagged RXRalpha LBD (unknown origin) expressed in Escherichia coli strain BL21 (DE3) at 5 uM by circular dichroism spectroscopic assay
T1 sequence (whole entry): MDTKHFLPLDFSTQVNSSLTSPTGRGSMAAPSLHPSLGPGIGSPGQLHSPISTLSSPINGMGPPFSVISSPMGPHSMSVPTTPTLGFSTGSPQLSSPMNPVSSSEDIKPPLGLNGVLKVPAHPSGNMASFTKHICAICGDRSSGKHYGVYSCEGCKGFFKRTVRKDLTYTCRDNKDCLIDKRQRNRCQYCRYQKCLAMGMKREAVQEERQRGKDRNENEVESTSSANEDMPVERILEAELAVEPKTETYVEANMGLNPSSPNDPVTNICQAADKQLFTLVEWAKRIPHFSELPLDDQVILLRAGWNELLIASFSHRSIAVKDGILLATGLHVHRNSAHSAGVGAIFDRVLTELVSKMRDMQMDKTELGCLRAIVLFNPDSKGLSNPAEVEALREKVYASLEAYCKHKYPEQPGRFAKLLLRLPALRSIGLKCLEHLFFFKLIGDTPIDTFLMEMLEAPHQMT
How it was run: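 His-RXRα-LBD expressed in E. coli BL21(DE3) (0.1 mM IPTG, 16 °C, 16 h), Ni-NTA purified, diluted to 1 µM in 0.01 M phosphate buffer; compound 5 µM (0.01% DMSO). CD spectra recorded 180-260 nm at 25 °C, 0.1 cm path, 1 nm bandwidth, 20 nm/min, 5 min after compound addition.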

[2] = target: T1, Retinoic acid receptor RXR-alpha (Homo sapiens); assay: Activation of RXRalpha (unknown origin) expressed in human KM12C cells co-expressing beta-catenin assessed as induction of RXRalpha interaction with beta-catenin at 25 to 50 uM incubated for 15 hrs by mammalian two-hybrid assay; assay type: cell-based
How it was run: (§1)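 Mammalian two-hybrid: cells co-transfected by lipofection with pBIND-β-catenin/S33Y plus pACT-RXRα (RXRα–β-catenin) or pACT-c-Cbl (β-catenin–c-Cbl); 20 h after transfection, compound added for 15 h; cells lysed in passive lysis buffer, 4 °C, 1 h; firefly and Renilla luciferase read by dual-luciferase kit.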

[3] = target: T1, Retinoic acid receptor RXR-alpha (Homo sapiens); assay: Activation of RXRalpha (unknown origin) expressed in human SW620 cells co-expressing beta-catenin assessed as induction of RXRalpha interaction with beta-catenin at 40 to 80 uM incubated for 15 hrs by mammalian two-hybrid assay; assay type: cell-based; details: SW-620; how it was run: as §1
[4] = target: T1, Retinoic acid receptor RXR-alpha (Homo sapiens); assay: Activation of RXRalpha (unknown origin) expressed in human HCT116 cells co-expressing beta-catenin and c-Cbl assessed as induction of beta-caten interaction with c-Cbl at 30 to 60 uM incubated for 15 hrs by mammalian two-hybrid assay; assay type: cell-based; details: HCT-116; how it was run: as §1
[5] = target: T1, Retinoic acid receptor RXR-alpha (Homo sapiens); assay: Activation of RXRalpha in human HCT116 cells assessed as […] crease in p21 (WAF1/CIP1) mRNA expression at 30 to 60 uM incubated for 15 hrs by real-time PCR analysis; assay type: cell-based; details: HCT-116
[6] = target: T1, Retinoic acid receptor RXR-alpha (Homo sapiens); assay: Activation of RXRalpha in human SW620 cells assessed as increase in p21 (WAF1/CIP1) protein expression at 40 to 80 uM incubated for 15 hrs by Western blot analysis; assay type: cell-based; details: SW-620
[7] = target: T1, Retinoic acid receptor RXR-alpha (Homo sapiens); assay: In-vivo activation of RXRalpha in BALB/c mouse xenografted with human KM12C cells assessed as reduction in Cdc2 protein expression at 100 mg/kg, ig dosed daily for 15 days by Western blot analysis; assay type: functional, organism-based
How it was run: (§2)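 KM12C cells (1×10^6 per mouse in 100 μL HBSS) injected subcutaneously into both flanks of nude mice; after seven days, randomized to three groups, dosed intragastrically once daily for 15 days with vehicle (CMC-Na) or 100 mg/kg compound; mice euthanized and tumors removed for analysis.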

[8] = target: T1, Retinoic acid receptor RXR-alpha (Homo sapiens); assay: In-vivo activation of RXRalpha in BALB/c mouse xenografted with human KM12C cells assessed as reduction in Cdc2 protein expression at 100 mg/kg, ig dosed daily for 15 days by immunohistochemistry analysis; assay type: functional, organism-based; how it was run: as §2
[9] = target: T1, Retinoic acid receptor RXR-alpha (Homo sapiens); assay: In-vivo activation of RXRalpha in BALB/c mouse xenografted with human KM12C cells assessed as reduction in c-Myc protein expression at 100 mg/kg, ig dosed daily for 15 days by immunohistochemistry analysis; assay type: functional, organism-based; how it was run: as §2
[10] = target: T1, Retinoic acid receptor RXR-alpha (Homo sapiens); assay: In-vivo activation of RXRalpha in BALB/c mouse xenografted with human KM12C cells assessed as effect on Ki67 protein expression at 100 mg/kg, ig dosed daily for 15 days by immunohistochemistry analysis; assay type: functional, organism-based
[11] = target: T1, Retinoic acid receptor RXR-alpha (Homo sapiens); assay: In-vivo activation of RXRalpha in BALB/c mouse xenografted with human KM12C cells assessed as increase in p21 (WAF1/CIP) protein expression at 100 mg/kg, ig dosed daily for 15 days by immunohistochemistry analysis; assay type: functional, organism-based
[12] = target: T1, Retinoic acid receptor RXR-alpha (Homo sapiens); assay: In-vivo activation of RXRalpha in BALB/c mouse xenografted with human KM12C cells assessed as reduction in Cdc2 mRNA expression at 100 mg/kg, ig dosed daily for 15 days by real-time PCR analysis; assay type: functional, organism-based; how it was run: as §2
[13] = target: T1, Retinoic acid receptor RXR-alpha (Homo sapiens); assay: In-vivo activation of RXRalpha in BALB/c mouse xenografted with human KM12C cells assessed as increase in p21 (WAF1/CIP1) mRNA expression at 100 mg/kg, ig dosed daily for 15 days by real-time PCR analysis; assay type: functional, organism-based
[14] = Toxicity in BALB/c mouse xenografted with human KM12C cells assessed as effect on biochemical parameter by measuring ALT level at 100 mg/kg, ig dosed daily for 15 days by automatic chemistry analyzer based analysis (reference value: 24.18 +/- 0.77 U/L); assay type: organism-based; details: in vivo, po, 360 h
[15] = Toxicity in BALB/c mouse xenografted with human KM12C cells assessed as effect on biochemical parameter by measuring AST level at 100 mg/kg, ig dosed daily for 15 days by automatic chemistry analyzer based analysis (reference value: 157.15 +/- 8.41 U/L); assay type: organism-based; details: in vivo, po, 360 h
[16] = Toxicity in BALB/c mouse xenografted with human KM12C cells assessed as effect on biochemical parameter by measuring calcium level at 100 mg/kg, ig dosed daily for 15 days by automatic chemistry analyzer based analysis (reference value: 2.27 +/- 0.059 mmol/L); assay type: organism-based; details: in vivo, po, 360 h
[17] = Cmax in Sprague-Dawley rat at 100 mg/kg, ig measured after 0.083 to 36 hrs by LC-MS/MS analysis; assay type: ADME, organism-based; set-up: dose 100 mg/kg, route intragastric; details: in vivo, po
How it was run: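 SD rats (200 ± 20 g) randomized to three groups; single intragastric dose of 100 mg/kg or vehicle (0.5% CMC-Na). Tail-vein blood (0.5 mL) drawn at 0.083, 0.25, 0.5, 1, 2, 4, 8, 12, 24 and 36 h. Plasma separated by centrifugation at 2000 rpm for 10 min, frozen at -80 °C, then quantified by LC-MS/MS.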

SMILES	IC50 (KM12C)	Activity [1]	Activity [2]	Activity [3]	Activity [4]	Activity [5]	Activity [6]	Activity [7]	Activity [8]	Activity [9]	Activity [10]	Activity [11]	Activity [12]	Activity [13]	Activity [14]	Activity [15]	Activity [16]	Cmax [17]	Cmax ([17]; Sprague-Dawley, read-out: Cmax)
COc1ccc2cc3[n+](cc2c1OC)CCc1cc2c(cc1-3)OCO2.[Cl-] [BERBERINE CHLORIDE]	76.3 µM	Active	Active	Active	Active	Active	Active	Active	Active	Active	Active	Active	Active	Active	27.9 U/L	177.86 U/L	2.13 mmol/L	0.002893 µg/mL	–
COc1ccc2c(c1)CC[n+]1cc3c(OC)cccc3cc1-2.[Cl-]	31.1 µM	Active	Active	Active	Active	Active	Active	Active	Active	Active	Active	Active	Active	Active	27.2 U/L	158.36 U/L	2.23 mmol/L	–	0.486 µg/mL
